Assay results published in ChEMBL document CHEMBL3045743, “Synthesis and herbicidal activity of isoindoline-1,3-dione substituted benzoxazinone derivatives containing a carboxylic ester group” (J Agric Food Chem, 2009).

Experiments:
[1] = test system: Zea mays; experiment: Phytotoxicity against Zea mays (maize) assessed as growth inhibition at 7.5 to 60 g.a.i/ha post-emergent application measured after 15 days by greenhouse crop selectivity assay; assay type: organism-based; conditions: in vivo, other, 360 h
In short: (§1)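 Postemergence crop selectivity test on pot-grown plants in a greenhouse, in clay soil (pH 6.5, 1.7% organic matter, CEC 12.9 cmol/kg). Stock was diluted with water and sprayed at 60, 30, 15 or 7.5 g a.i./ha, in triplicate. Growth inhibition was rated visually against untreated controls after 15 days and given as the triplicate mean percentage.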

[2] = test system: Brassica rapa subsp. oleifera; experiment: Phytotoxicity against Brassica rapa subsp. oleifera assessed as growth inhibition at 150 g.a.i/ha pre-emergent application measured after 15 days by greenhouse crop selectivity assay; assay type: functional; conditions: pre-emergence, 360 h, read-out: GI
In short: (§2)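 Pot-grown crop in greenhouse clay soil (pH 6.5, 1.7% organic matter, 37.5% clay, CEC 12.9 cmol/kg). Stock diluted with water and applied pre-emergence at 300, 150, 75 or 37.5 g a.i./ha. Cultivated 15 days, then phytotoxicity scored visually as % growth inhibition versus untreated controls. Triplicate treatments, averaged.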

[3] = test system: Amaranthus spinosus; experiment: Pre-emergence herbicidal activity against Amaranthus spinosus assessed as growth inhibition at 7.5 g.a.i./ha applied 24 hr after seeds were sown measured after 15 days; assay type: functional; conditions: read-out: GI
In short: (§3)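 Weeds sown 5 mm deep in pots of greenhouse clay soil (pH 6.5, 37.5% clay, CEC 12.9 cmol/kg) and grown at 22-25 °C. Water-diluted formulation was applied pre-emergence 24 h after sowing. Untreated and DMF solvent controls were included. Growth inhibition was visually rated in % against untreated controls after 15 days, as the mean of triplicates.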

[4] = test system: Chenopodium album; experiment: Post-emergence herbicidal activity against Chenopodium album assessed as growth inhibition at 15 g.a.i./ha applied at two-leaf stage measured after 15 days; assay type: functional; conditions: 360 h, read-out: GI
In short: (§4)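 Pot-grown weeds sown 5 mm deep in greenhouse clay soil (pH 6.5, 1.7% organic matter, CEC 12.9 cmol/kg) at 22-25 °C. Stock diluted with water and sprayed post-emergence: dicots at 2-leaf stage, monocots at 1-leaf stage. Untreated and DMF solvent controls were included. % growth inhibition was scored visually versus untreated controls after 15 days. Triplicates averaged.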

[5] = test system: Glycine max; experiment: Phytotoxicity against Glycine max (soybean) assessed as growth inhibition at 37.5 g.a.i/ha pre-emergent application measured after 15 days by greenhouse crop selectivity assay; assay type: organism-based; conditions: in vivo, other, 360 h
In short: (§5)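 Pre-emergence greenhouse crop selectivity test on pot-grown plants in clay soil (pH 6.5, 1.7% organic matter, 37.5% clay, CEC 12.9 cmol/kg). Stock solutions were diluted with water and applied at 300, 150, 75 or 37.5 g a.i./ha, in triplicate. After 15 days, phytotoxicity was scored visually against untreated controls as % crop growth inhibition, averaged over the triplicates.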

[6] = test system: Brassica rapa subsp. oleifera; experiment: Phytotoxicity against Brassica rapa subsp. oleifera assessed as growth inhibition at 75 g.a.i/ha pre-emergent application measured after 15 days by greenhouse crop selectivity assay; assay type: functional; conditions: pre-emergence, 360 h, read-out: GI; in short: as §2
[7] = test system: Gossypium; experiment: Phytotoxicity against Gossypium (cotton) assessed as growth inhibition at 37.5 g.a.i/ha pre-emergent application measured after 15 days by greenhouse crop selectivity assay; assay type: organism-based; conditions: in vivo, other, 360 h; in short: as §5
[8] = test system: Abutilon theophrasti; experiment: Post-emergence herbicidal activity against Abutilon theophrasti (velvetleaf) assessed as growth inhibition at 7.5 g.a.i./ha applied at two-leaf stage measured after 15 days; assay type: functional; conditions: 360 h, read-out: GI; in short: as §4
[9] = Phytotoxicity against Triticum aestivum (wheat) assessed as growth inhibition at 300 g.a.i/ha pre-emergent application measured after 15 days by greenhouse crop selectivity assay; assay type: organism-based; conditions: in vivo, read-out: GI; in short: as §5
[10] = test system: Digitaria sanguinalis; experiment: Post-emergence herbicidal activity against Digitaria sanguinalis (hairy crabgrass) assessed as growth inhibition at 75 g.a.i./ha applied at one-leaf stage measured after 15 days; assay type: functional; conditions: 360 h, read-out: GI; in short: as §4
[11] = Phytotoxicity against Oryza sativa (rice) assessed as growth inhibition at 300 g.a.i/ha pre-emergent application measured after 15 days by greenhouse crop selectivity assay; assay type: organism-based, L.; conditions: in vivo, read-out: GI; in short: as §5
[12] = test system: Echinochloa crus-galli; experiment: Pre-emergence herbicidal activity against Echinochloa crus-galli (barnyard grass) assessed as growth inhibition at 37.5 g.a.i./ha applied 24 hr after seeds were sown measured after 15 days; assay type: functional; conditions: read-out: GI; in short: as §3
[13] = test system: Chenopodium album; experiment: Pre-emergence herbicidal activity against Chenopodium album assessed as growth inhibition at 75 g.a.i./ha applied 24 hr after seeds were sown measured after 15 days; assay type: functional; conditions: read-out: GI; in short: as §3
[14] = test system: Amaranthus spinosus; experiment: Post-emergence herbicidal activity against Amaranthus spinosus assessed as growth inhibition at 7.5 g.a.i./ha applied at two-leaf stage measured after 15 days; assay type: functional; conditions: 360 h, read-out: GI; in short: as §4
[15] = test system: Setaria viridis; experiment: Post-emergence herbicidal activity against Setaria viridis (green foxtail) assessed as growth inhibition at 7.5 g.a.i./ha applied at one-leaf stage measured after 15 days; assay type: functional; conditions: 360 h, read-out: GI; in short: as §4
[16] = test system: Abutilon theophrasti; experiment: Pre-emergence herbicidal activity against Abutilon theophrasti (velvetleaf) assessed as growth inhibition at 37.5 g.a.i./ha applied 24 hr after seeds were sown measured after 15 days; assay type: functional; conditions: read-out: GI; in short: as §3
[17] = test system: Chenopodium album; experiment: Pre-emergence herbicidal activity against Chenopodium album assessed as growth inhibition at 37.5 g.a.i./ha applied 24 hr after seeds were sown measured after 15 days; assay type: functional; conditions: read-out: GI; in short: as §3
[18] = test system: Gossypium; experiment: Phytotoxicity against Gossypium (cotton) assessed as growth inhibition at 7.5 to 60 g.a.i/ha post-emergent application measured after 15 days by greenhouse crop selectivity assay; assay type: organism-based; conditions: in vivo, other, 360 h; in short: as §1
[19] = test system: Chenopodium album; experiment: Post-emergence herbicidal activity against Chenopodium album assessed as growth inhibition at 75 g.a.i./ha applied at two-leaf stage measured after 15 days; assay type: functional; conditions: 360 h, read-out: GI; in short: as §4
[20] = test system: Setaria viridis; experiment: Pre-emergence herbicidal activity against Setaria viridis (green foxtail) assessed as growth inhibition at 75 g.a.i./ha applied 24 hr after seeds were sown measured after 15 days; assay type: functional; conditions: read-out: GI
In short: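 Preliminary pre-emergence screen at a single rate of 75 g a.i./ha. Stock diluted with water and sprayed on greenhouse pots 24 h after seeds were sown 5 mm deep in clay soil (pH 6.5, 1.7% organic matter); grown at 22-25 °C. Untreated and DMF solvent controls included; triplicate. Visual % growth inhibition vs untreated after 15 days, averaged and banded (>80% top band).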

[21] = test system: Digitaria sanguinalis; experiment: Pre-emergence herbicidal activity against Digitaria sanguinalis (hairy crabgrass) assessed as growth inhibition at 37.5 g.a.i./ha applied 24 hr after seeds were sown measured after 15 days; assay type: functional; conditions: read-out: GI; in short: as §3
[22] = test system: Setaria viridis; experiment: Pre-emergence herbicidal activity against Setaria viridis (green foxtail) assessed as growth inhibition at 7.5 g.a.i./ha applied 24 hr after seeds were sown measured after 15 days; assay type: functional; conditions: read-out: GI
In short: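 Secondary pre-emergence test run at 7.5, 15 and 37.5 g a.i./ha on pot-grown weeds in a greenhouse at 22-25 °C. Seeds sown 5 mm deep in clay soil (pH 6.5, 1.7% organic matter, CEC 12.9 cmol/kg). Stock diluted with water and applied 24 h after sowing. Done in triplicate; visual % growth inhibition vs untreated after 15 days, averaged.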

[23] = test system: Echinochloa crus-galli; experiment: Pre-emergence herbicidal activity against Echinochloa crus-galli (barnyard grass) assessed as growth inhibition at 7.5 g.a.i./ha applied 24 hr after seeds were sown measured after 15 days; assay type: functional; conditions: read-out: GI; in short: as §3
[24] = test system: Zea mays; experiment: Phytotoxicity against Zea mays (maize) assessed as growth inhibition at 75 g.a.i/ha pre-emergent application measured after 15 days by greenhouse crop selectivity assay; assay type: organism-based; conditions: in vivo, other, 360 h; in short: as §5
[25] = test system: Glycine max; experiment: Phytotoxicity against Glycine max (soybean) assessed as growth inhibition at 75 g.a.i/ha pre-emergent application measured after 15 days by greenhouse crop selectivity assay; assay type: organism-based; conditions: in vivo, other, 360 h; in short: as §5

Row | Structure (SMILES) | Activity [1] | inhibition of growth at 150 g/ha [2] [%] | inhibition of growth at 7.5 g/ha [3] [%] | inhibition of growth at 15 g/ha [4] [%] | growth inhibition (GI) [5] | inhibition of growth at 75 g/ha [6] [%] | growth inhibition (GI) [7] | inhibition of growth at 7.5 g/ha [8] [%] | inhibition at 360 h [9] [%] | inhibition of growth at 75 g/ha [10] [%] | inhibition at 360 h [11] [%] | inhibition of growth at 37.5 g/ha [12] [%] | inhibition of growth at 75 g/ha [13] [%] | inhibition of growth at 7.5 g/ha [14] [%] | inhibition of growth at 7.5 g/ha [15] [%] | inhibition of growth at 37.5 g/ha [16] [%] | inhibition of growth at 37.5 g/ha [17] [%] | Activity [18] | inhibition of growth at 75 g/ha [19] [%] | inhibition of growth at 75 g/ha [20] [%] | further results
1 | C#CCN1C(=O)COc2cc(F)c(N3C(=O)C4=C(CCCC4)C3=O)cc21 [FLUMIOXAZIN] | Toxic | > 10 | 100 | 100 | Not Active | > 10 | Not Active | 100 | > 10 | > 80 | > 10 | 70 | > 80 | 100 | 80 | 100 | 100 | Toxic | > 80 | > 80 | inhibition of growth at 37.5 g/ha [21]: 80%; inhibition of growth at 7.5 g/ha [22]: 0%; inhibition of growth at 7.5 g/ha [23]: 0%
2 | COC(=O)C(C)N1C(=O)C(C)Oc2cc(F)c(N3C(=O)C4=C(CCCC4)C3=O)cc21 (stereo not drawn) | Toxic | > 10 | 100 | 100 | Not Active | > 10 | Not Active | 100 | > 10 | > 80 | > 10 | 80 | > 80 | 100 | 10 | 70 | 100 | Toxic | > 80 | > 80 | growth inhibition (GI) [24]: Not Active; growth inhibition (GI) [25]: Not Active; inhibition of growth at 37.5 g/ha [21]: 50%; inhibition of growth at 7.5 g/ha [22]: 0%; inhibition of growth at 7.5 g/ha [23]: 0%
3 | CCOC(=O)C(CC)N1C(=O)C(C)Oc2cc(F)c(N3C(=O)C4=C(CCCC4)C3=O)cc21 (stereo not drawn) | Toxic | > 10 | 100 | 100 | Not Active | > 10 | Not Active | 100 | > 10 | > 80 | > 10 | 0 | > 80 | 100 | 20 | 70 | 100 | Toxic | > 80 | > 80 | growth inhibition (GI) [24]: Not Active; growth inhibition (GI) [25]: Not Active; inhibition of growth at 37.5 g/ha [21]: 0%; inhibition of growth at 7.5 g/ha [22]: 0%; inhibition of growth at 7.5 g/ha [23]: 0%
4 | CCOC(=O)C(C)N1C(=O)C(C)Oc2cc(F)c(N3C(=O)C4=C(CCCC4)C3=O)cc21 (stereo not drawn) | Toxic | > 10 | 90 | 100 | Not Active | > 10 | Not Active | 100 | > 10 | > 80 | > 10 | 30 | > 80 | 100 | 20 | 20 | 100 | Toxic | > 80 | > 80 | growth inhibition (GI) [24]: Not Active; growth inhibition (GI) [25]: Not Active; inhibition of growth at 37.5 g/ha [21]: 80%; inhibition of growth at 7.5 g/ha [22]: 0%; inhibition of growth at 7.5 g/ha [23]: 0%
